According to ChEMBL document CHEMBL1139474, “Cellular apoptosis and cytotoxicity of phenolic compounds: a quantitative structure-activity relationship study” (J Med Chem, 2005):

Experiments:
L1210 [1] = test: Cytotoxicity against mouse L1210 cells; details: for log(1/ID50): mouse, l1210
HL-60 [2] = test: Cytotoxicity against human HL60 cells; type: cell-based
Summary of the method: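 HL-60 cells grown at 37 °C in RPMI with L-glutamine and 10% FBS, then seeded at (2–5) × 10⁴ cells/mL, in duplicate, at eight or more concentrations. Compounds were diluted in unsupplemented RPMI and added 1:10. After 48 h of continuous exposure, CyQUANT GR nucleic-acid dye fluorescence was read (ex 485/em 530 nm). IC50 is the concentration giving 50% lower fluorescence than controls, taken from the dose-response curve.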

[3] = Cytotoxicity against human CEM/VLB cells
CCRF-CEM = test: Cytotoxicity against human CCRF-CEM cells
L1210 [4] = test: Activity against caspase-mediated apoptosis in mouse L1210 cells; type: functional
L1210 [5] = test: Activity against caspase-mediated apoptosis in mouse L1210 cells at 0.1 mM; type: functional
MCF7 = test: Cytotoxicity against human MCF7 cells
HL-60 [6] = test: Induction of DNA fragmentation in human HL60 cells after 16 hrs; type: functional, cell-based; details: HL-60, 16 h
L1210 [7] = test: Induction of apoptosis in mouse L1210 cells at 151 uM; type: functional
Summary of the method: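 L1210 cells at 4 × 10⁴ cells/mL were incubated with or without the phenol for 12 h at 37 °C. Caspase activity was then measured in a homogeneous fluorimetric assay: DEVD-rhodamine 110 substrate in incubation buffer was added for 2 h at 37 °C, and fluorescence was read at 521 nm with excitation at 490 nm.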

SMILES | log(1/ID50) (L1210 [1]) | log(1/ID50) (HL-60 [2]) | log(1/ID50) [3] | log(1/ID50) (CCRF-CEM) | log(1/ID50) (L1210 [4]) | Activity (L1210 [5]) | log(1/ID50) (MCF7) | IC50 (HL-60 [6]) | Activity (L1210 [7]) | IC50 (L1210 [1]; Mus musculus, L1210)
Oc1ccccc1 [PHENOL] | 3.27 | 3.05 | 2.65 | 3.27 | -0.2 | <15% | 2.56 | – | – | –
CCCOc1ccc(O)cc1 [1-hydroxy-4-propoxybenzene] | 4.85 | 3.7 | – | – | 0.09 | <15% | – | – | – | –
Oc1ccc(I)cc1 | 3.86 | – | 3.86 | 4.29 | – | <15% | – | – | – | –
COc1ccc(O)cc1 [MEQUINOL] | – | 3.6 | 4.36 | 4.41 | 0.02 | <15% | – | – | – | –
C[C@]12CC[C@@H]3c4ccc(O)cc4CC[C@H]3[C@@H]1CC[C@@H]2O [ESTRADIOL] | – | 3.6 | – | – | – | – | – | – | – | –
Oc1ccc(Cl)cc1 [PARACHLOROPHENOL] | 4.29 | – | 3.89 | 3.45 | – | <15% | – | – | – | –
NC(=O)c1ccc(O)cc1 | 2.48 | – | 2.38 | 2.23 | – | <15% | – | – | – | –
CC/C(=C(/CC)c1ccc(O)cc1)c1ccc(O)cc1 [DIETHYLSTILBESTROL] | – | 4 | – | – | – | – | – | – | – | –
NS(=O)(=O)c1ccc(O)cc1 | 2.5 | – | 2.11 | 2.31 | – | <15% | – | – | – | –
O=[N+]([O-])c1ccc(O)cc1 [P-NITROPHENOL] | 3.45 | – | 3.36 | 3.28 | 1 | <15% | – | – | – | –
CCCc1ccc(O)cc1 | 4.04 | – | 3.73 | 3.72 | – | <15% | – | – | – | –
Oc1ccc(Oc2ccccc2)cc1 | 4.97 | – | – | – | 0.19 | <15% | 3.99 | – | – | –
CCCCc1ccc(O)cc1.Cl | – | 3.52 | – | – | – | <15% | – | – | – | –
C[C@]12CCc3c(ccc4cc(O)ccc34)[C@@H]1CCC2=O [EQUILENIN] | – | 3.9 | – | – | – | – | – | – | – | –
COc1ccc(O)c(C(C)(C)C)c1.COc1ccc(O)cc1C(C)(C)C [BUTYLATED HYDROXYANISOLE] | 3.82 | – | – | – | 2.71 | – | – | 1.38 mM | 15% | –
CCOc1ccc(O)cc1 [1-hydroxy-4-ethoxybenzene] | 4.64 | – | – | – | – | <15% | 3.7 | – | – | –
CC(C)(c1ccc(O)cc1)c1ccc(O)cc1 [BISPHENOL A] | – | – | 3.96 | 4.18 | – | <15% | – | – | – | –
Cc1ccc(O)cc1 [p-CRESOL] | 3.85 | 3.35 | 4.05 | 3.82 | – | <15% | – | – | – | –
CCc1ccc(O)cc1 | 3.86 | – | 3.84 | 3.79 | – | <15% | 2.91 | – | – | –
CC(C)(C)c1ccccc1O | 4 | – | – | – | 2.42 | <15% | – | – | – | –
Cc1cc(C(C)(C)C)c(O)c(C(C)(C)C)c1 [BUTYLATED HYDROXYTOLUENE] | 4.04 | – | – | – | 2.09 | – | – | 3.18 mM | – | 91.2 µM
CCCCCCOc1ccc(O)cc1 | 5.5 | – | 5.37 | 5.34 | – | <15% | – | – | – | –
Cl.Nc1ccc(O)cc1 [4-AMINOPHENOL HYDROCHLORIDE] | 5.09 | 4.5 | 1.94 | 4.61 | – | <15% | – | – | – | –
